According to ChEMBL document CHEMBL1127551, “(6,7-Diaryldihydropyrrolizin-5-yl)acetic acids, a novel class of potent dual inhibitors of both cyclooxygenase and 5-lipoxygenase” (J Med Chem, 1994):

How the values were obtained:
Cyclooxygenase = target: T1, Cyclooxygenase (Bos taurus, UniProt O62664+O62698); test: Inhibition of Prostaglandin G/H synthase in bovine thrombocyte intact cell assay.
T1 sequence (O62664 whole entry): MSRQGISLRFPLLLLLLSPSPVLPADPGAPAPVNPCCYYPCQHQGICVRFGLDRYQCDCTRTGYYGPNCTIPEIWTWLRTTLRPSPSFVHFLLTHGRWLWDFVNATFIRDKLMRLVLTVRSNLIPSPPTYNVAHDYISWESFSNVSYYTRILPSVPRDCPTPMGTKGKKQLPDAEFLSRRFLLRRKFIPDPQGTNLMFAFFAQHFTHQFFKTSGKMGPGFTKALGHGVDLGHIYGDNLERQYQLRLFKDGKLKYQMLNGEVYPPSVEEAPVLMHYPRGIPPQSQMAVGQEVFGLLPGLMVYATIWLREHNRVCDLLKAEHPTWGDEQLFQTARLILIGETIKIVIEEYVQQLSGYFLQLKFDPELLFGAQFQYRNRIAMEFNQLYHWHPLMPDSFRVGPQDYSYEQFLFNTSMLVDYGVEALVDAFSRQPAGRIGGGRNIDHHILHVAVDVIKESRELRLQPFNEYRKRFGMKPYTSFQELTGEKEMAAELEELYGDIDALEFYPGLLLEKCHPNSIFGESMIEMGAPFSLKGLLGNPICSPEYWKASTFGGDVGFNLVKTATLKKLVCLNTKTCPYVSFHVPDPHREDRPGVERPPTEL
T1 sequence (O62698 whole entry): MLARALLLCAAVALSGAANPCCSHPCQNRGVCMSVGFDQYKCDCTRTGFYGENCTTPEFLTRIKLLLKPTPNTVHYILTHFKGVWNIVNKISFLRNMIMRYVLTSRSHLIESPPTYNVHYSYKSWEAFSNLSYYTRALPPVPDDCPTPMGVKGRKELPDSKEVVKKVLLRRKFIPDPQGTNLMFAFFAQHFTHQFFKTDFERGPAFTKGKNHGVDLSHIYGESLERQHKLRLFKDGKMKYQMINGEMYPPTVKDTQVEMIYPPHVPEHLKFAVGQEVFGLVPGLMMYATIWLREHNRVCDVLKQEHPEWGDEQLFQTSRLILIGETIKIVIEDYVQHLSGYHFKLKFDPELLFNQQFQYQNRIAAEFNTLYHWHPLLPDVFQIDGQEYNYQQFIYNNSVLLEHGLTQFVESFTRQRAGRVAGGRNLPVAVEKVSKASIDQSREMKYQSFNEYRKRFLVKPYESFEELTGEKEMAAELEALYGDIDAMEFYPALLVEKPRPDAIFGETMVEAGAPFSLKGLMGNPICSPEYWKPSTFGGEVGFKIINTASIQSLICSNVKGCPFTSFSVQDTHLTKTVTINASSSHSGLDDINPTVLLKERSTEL
How it was run: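 Intact thrombocytes isolated from fresh bovine blood by ficoll gradient centrifugation. Cells incubated with test compound, then stimulated with Ca-ionophore A 23187. IC50 taken as the average of at least two determinations.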

[1] = target: T2, Arachidonate 5-lipoxygenase (Bos taurus, UniProt Q9BEG3); test: Inhibition of 5-lipoxygenase in bovine PMNL cell assay.; format: cell-based
T2 sequence (Q9BEG3 whole entry): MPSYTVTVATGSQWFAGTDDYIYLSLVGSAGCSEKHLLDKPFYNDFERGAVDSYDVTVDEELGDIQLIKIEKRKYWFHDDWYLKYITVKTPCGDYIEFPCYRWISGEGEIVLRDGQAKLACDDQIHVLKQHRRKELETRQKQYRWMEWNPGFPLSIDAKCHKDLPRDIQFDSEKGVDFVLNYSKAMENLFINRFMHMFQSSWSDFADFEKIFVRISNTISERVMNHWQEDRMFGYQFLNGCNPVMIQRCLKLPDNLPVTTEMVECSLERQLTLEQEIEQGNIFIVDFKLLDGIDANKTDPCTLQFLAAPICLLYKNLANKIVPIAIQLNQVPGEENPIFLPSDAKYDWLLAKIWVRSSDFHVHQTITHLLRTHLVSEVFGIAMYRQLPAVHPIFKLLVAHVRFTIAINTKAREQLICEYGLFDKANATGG
How it was run: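 Intact polymorphonuclear leukocytes isolated from fresh bovine blood by ficoll gradient centrifugation. Cells incubated with test compound, then stimulated with Ca-ionophore A 23187. IC50 taken as the average of at least two determinations.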

[2] = target: T3, Polyunsaturated fatty acid 5-lipoxygenase (Homo sapiens, UniProt P09917); test: Inhibition of human 5-lipoxygenase in human cells; format: cell-based
T3 sequence (P09917 whole entry): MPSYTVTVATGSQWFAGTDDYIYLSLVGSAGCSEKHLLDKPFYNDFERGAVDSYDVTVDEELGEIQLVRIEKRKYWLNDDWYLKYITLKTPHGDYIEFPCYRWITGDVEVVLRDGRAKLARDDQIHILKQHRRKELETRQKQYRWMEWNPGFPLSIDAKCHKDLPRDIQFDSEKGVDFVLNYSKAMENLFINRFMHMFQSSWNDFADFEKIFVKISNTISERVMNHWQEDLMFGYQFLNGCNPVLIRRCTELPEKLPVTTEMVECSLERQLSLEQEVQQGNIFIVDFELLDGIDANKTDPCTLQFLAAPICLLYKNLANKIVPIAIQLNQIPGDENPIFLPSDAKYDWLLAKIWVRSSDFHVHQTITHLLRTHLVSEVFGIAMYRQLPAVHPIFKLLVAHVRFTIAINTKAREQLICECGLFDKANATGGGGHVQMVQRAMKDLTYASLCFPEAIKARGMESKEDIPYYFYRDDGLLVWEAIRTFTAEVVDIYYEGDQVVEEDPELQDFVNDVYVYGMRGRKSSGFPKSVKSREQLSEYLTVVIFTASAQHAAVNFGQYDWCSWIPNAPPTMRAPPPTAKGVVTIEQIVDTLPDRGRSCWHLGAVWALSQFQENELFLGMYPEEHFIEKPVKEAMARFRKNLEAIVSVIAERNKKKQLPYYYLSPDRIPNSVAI
How it was run: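 Intact PMNL isolated by Ficoll gradient centrifugation from fresh human blood; cells incubated with test compound, then stimulated with Ca-ionophore A 23187; 5-LO inhibition expressed as IC50.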

Structure (SMILES) | IC50 (Cyclooxygenase) | IC50 [1] | IC50 [2]
CC1(C)Cc2c(-c3ccccc3)c(-c3ccc(N)cc3)c(CC(=O)O)n2C1 | 1000 nM | 6000 nM | –
CC1(C)Cc2c(-c3ccccc3)c(-c3ccc([N+](=O)[O-])cc3)c(CC(=O)O)n2C1 | 30 nM | 1500 nM | –
O=C(O)Cc1c(-c2ccc(Cl)cc2)c(-c2ccccc2)c2n1CCC2 | 2000 nM | 1600 nM | –
CC(=O)Nc1ccc(-c2c(-c3ccccc3)c3n(c2CC(=O)O)CC(C)(C)C3)cc1 | 800 nM | 10000 nM | –
CC1(C)Cc2c(-c3ccccc3)c(-c3ccc(F)cc3)c(CC(=O)O)n2C1 | 3200 nM | > 10000 nM | –
CC1(C)Cc2c(-c3ccccc3)c(-c3cccc(Cl)c3)c(CC(=O)O)n2C1 | 3600 nM | 1700 nM | –
CC1(C)Cc2c(-c3ccccc3)c(-c3ccc(Cl)c(Cl)c3)c(CC(=O)O)n2C1 | 4500 nM | 1700 nM | –
CC1(C)Cc2c(-c3ccccc3)c(-c3ccc(Cl)c(Cl)c3Cl)c(CC(=O)O)n2C1 | 12000 nM | 1800 nM | –
CC1(C)Cc2c(-c3ccccc3)c(-c3ccccc3)c(CC(=O)O)n2C1 | 100 nM | 4000 nM | –
CC1(C)Cc2c(-c3ccccc3)c(-c3ccc(O)cc3)c(CC(=O)O)n2C1 | 1600 nM | 7700 nM | –
CC1(C)Cc2c(-c3ccccc3)c(-c3ccc(Oc4ccccc4)cc3)c(CC(=O)O)n2C1 | 2000 nM | 1600 nM | –
CC1(C)Cc2c(-c3ccccc3)c(-c3cc(Cl)ccc3Cl)c(CC(=O)O)n2C1 | 12000 nM | 4300 nM | –
CC1(C)Cc2c(-c3ccccc3)c(-c3ccc(Cl)cc3Cl)c(CC(=O)O)n2C1 | 18000 nM | 2100 nM | –
COc1ccc(-c2c(-c3ccccc3)c3n(c2CC(=O)O)CC(C)(C)C3)cc1 | 100 nM | 240 nM | –
CC1(C)Cc2c(-c3ccccc3)c(-c3ccccc3Cl)c(CC(=O)O)n2C1 | 61000 nM | 4400 nM | –
CC1(C)Cc2c(-c3ccc(Cl)cc3)c(-c3ccccc3)c(CC(=O)O)n2C1 | 3400 nM | 5200 nM | –
CC1(C)Cc2c(-c3ccccc3)c(-c3ccc(C(C)(C)C)cc3)c(CC(=O)O)n2C1 | 20000 nM | 180 nM | –
CC1(C)Cc2c(-c3ccccc3)c(-c3ccc(Cl)cc3)c(CC(=O)O)n2C1 [LICOFELONE] | 210 nM | 180 nM | 230 nM
